# Paper PMC5327638 (Theranostics, 2017)
# How the values were obtained:
# [1] = tested on: MDAMB231 X4 tumor-bearing Balb/c nude mice; assay: Biodistribution by radiodetection; type: in vivo, mouse; details: 24 h after i.v. 50 μg (10 MBq), ^111In
# How it was run: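 Tracer was labelled with 111In alone or with 111In plus 165Ho, and 50 μg (10 MBq) was given i.v.; some mice had SPECT at 24 h first. Mice were killed at 24 h, and tissues were excised and weighed; dual-label samples were halved before weighing. Gamma counting used 245 keV for 60 s. cpm were converted to MBq, corrected for decay and counting efficiency. %ID/g = (MBq in tissue/injected dose ×100%)/tissue weight.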
# [2] = tested on: MDAMB231 X4 tumor-bearing Balb/c nude mice; assay: In vivo SPECT imaging in tumor-bearing mice; parameters: species or system mouse; details: i.v., 50 μg, 10 MBq; 24 hrs post-injection; n=5
# [3] = target: chemokine receptor 4 (CXCR4), MDAMB231 X4 cells (Homo sapiens, UniProt P61073); assay: Fluorescence flow cytometry saturation binding
# How it was run: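 Trypsinised cells (300000 per aliquot) were exposed to tracer at 0–1000 nM in 0.1% BSA/PBS for 1 hr at 4 °C, washed three times and resuspended. Flow cytometry used a 635 nm laser with a […] filter. Mean fluorescence counts gave saturation curves. Triplicates, total n=6.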
# chemokine receptor 4 (CXCR4), MDAMB231 X4 cells, sequence (P61073 whole entry): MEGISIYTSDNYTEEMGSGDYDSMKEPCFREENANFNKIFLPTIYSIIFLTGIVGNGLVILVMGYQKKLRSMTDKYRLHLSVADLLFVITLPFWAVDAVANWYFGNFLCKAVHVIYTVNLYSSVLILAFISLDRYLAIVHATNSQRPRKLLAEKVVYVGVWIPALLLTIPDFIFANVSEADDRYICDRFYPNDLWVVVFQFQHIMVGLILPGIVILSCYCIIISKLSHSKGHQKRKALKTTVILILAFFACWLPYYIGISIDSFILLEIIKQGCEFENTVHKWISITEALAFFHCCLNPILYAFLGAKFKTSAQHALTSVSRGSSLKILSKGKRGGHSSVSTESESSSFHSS
smiles,measurement,setting,value
"CC(=O)N[C@@H](CCCNC(=N)N)C(=O)N[C@@H](CCCNC(=N)N)C(=O)N[C@@H](Cc1ccc2ccccc2c1)C(=O)N[C@H]1CSSC[C@@H](C(=O)N[C@@H](CCCNC(=N)N)C(N)=O)NC(=O)[C@H](CCCNC(N)=O)NC(=O)[C@H](CCCNC(=N)N)NC(=O)[C@H](Cc2ccc(O)cc2)NC(=O)[C@@H]2CCCN2C(=O)[C@@H](CCCCNC(=O)CCCNC(=O)[C@H](CCCCNC(=O)CCCCCN2C(=CC=CC=CC3=[N+](CCCCS(=O)(=O)O)c4ccc(S(=O)(=O)[O-])cc4C3(C)C)C(C)(C)c3cc(S(=O)(=O)O)ccc32)NC(=O)CN(CCN(CC(=O)O)CC(=O)O)CCN(CC(=O)O)CC(=O)O)NC(=O)[C@H](CCCNC(=N)N)NC(=O)[C@H](CCCNC(N)=O)NC(=O)[C@H](Cc2ccc(O)cc2)NC1=O (single isomer, unassigned) [^111In(^165Ho)-hybrid-Cy5-Ac-TZ14011, metal not drawn]","tumor to muscle ratio (T/M), radiodetection",[1]; n=3-5,4.38 ± 1.51
"CC(=O)N[C@@H](CCCNC(=N)N)C(=O)N[C@@H](CCCNC(=N)N)C(=O)N[C@@H](Cc1ccc2ccccc2c1)C(=O)N[C@H]1CSSC[C@@H](C(=O)N[C@@H](CCCNC(=N)N)C(N)=O)NC(=O)[C@H](CCCNC(N)=O)NC(=O)[C@H](CCCNC(=N)N)NC(=O)[C@H](Cc2ccc(O)cc2)NC(=O)[C@@H]2CCCN2C(=O)[C@@H](CCCCNC(=O)CCCNC(=O)[C@H](CCCCNC(=O)CCCCCN2C(=CC=CC=CC3=[N+](CCCCS(=O)(=O)O)c4ccc(S(=O)(=O)[O-])cc4C3(C)C)C(C)(C)c3cc(S(=O)(=O)O)ccc32)NC(=O)CN(CCN(CC(=O)O)CC(=O)O)CCN(CC(=O)O)CC(=O)O)NC(=O)[C@H](CCCNC(=N)N)NC(=O)[C@H](CCCNC(N)=O)NC(=O)[C@H](Cc2ccc(O)cc2)NC1=O (single isomer, unassigned) [^111In-hybrid-Cy5-Ac-TZ14011, metal not drawn]","uptake in tumor exceeding uptake in muscle, factor",[1],6
same,uptake on SPECT images,[2],high uptake in the liver and kidneys as well as in the tumor
"CC(=O)N[C@@H](CCCNC(=N)N)C(=O)N[C@@H](CCCNC(=N)N)C(=O)N[C@@H](Cc1ccc2ccccc2c1)C(=O)N[C@H]1CSSC[C@@H](C(=O)N[C@@H](CCCNC(=N)N)C(N)=O)NC(=O)[C@H](CCCNC(N)=O)NC(=O)[C@H](CCCNC(=N)N)NC(=O)[C@H](Cc2ccc(O)cc2)NC(=O)[C@@H]2CCCN2C(=O)[C@@H](CCCCNC(=O)CCCNC(=O)[C@H](CCCCNC(=O)CCCCCN2C(=CC=CC=CC3=[N+](CCCCS(=O)(=O)O)c4ccc(S(=O)(=O)[O-])cc4C3(C)C)C(C)(C)c3cc(S(=O)(=O)O)ccc32)NC(=O)CN(CCN(CC(=O)O)CC(=O)O)CCN(CC(=O)O)CC(=O)O)NC(=O)[C@H](CCCNC(=N)N)NC(=O)[C@H](CCCNC(N)=O)NC(=O)[C@H](Cc2ccc(O)cc2)NC1=O (single isomer, unassigned) [hybrid-Cy5-Ac-TZ14011]",Kd,[3],245 ± 65 nM
same,"maximum signal intensity, flow cytometry","[3]; Cy5, saturation binding, n=6",1100 fluorescence counts
